This is a sample that favours compounds with a hit; in the whole collection about 3.5% have one here.
MrgX1 antag = human MrgX1 receptor antagonism, primary screen; Q96LB2; MRGX1-HEK293 calcium flux, Fluo-4, BAM8-22 antagonism; stronger effect = lower value; B-score at 10 µM; 1.3% of 310,000 active;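 active means calcium-response B-score plate-corrected more than 3 library SD below zero, starting fluorescence within 5 deviations, no agonist response on first addition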;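 further: peak minus trough fluorescence over baseline after final BAM8-22 challenge near maximal dose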
MrgX1 agonist = activates human MrgX1 receptor signaling | AID 588627 | B-score at 10 µM | MrgX1-HEK293 cells, Fluo-4 calcium fluorescence, agonist mode; stronger effect = higher value | 0.44% of 310,000 active;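 active means calcium response B-score plate-corrected fluorescence ratio at least 3 library SD, with starting fluorescence B-score inside 5 SD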
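System – MrgX1-expressing HEK293 cells · Incubation – cells plated overnight, dye loaded 0.5 h 37 °C, 0.5 h room temperature · Technique – kinetic Fluo-4 NW fluorescence of intracellular calcium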
RGS4 block = human RGS4 inhibition | P49798 | HEK293 M3R/RGS4 inducible, Fluo-4 calcium flux; stronger effect = higher value; triggered by carbachol at its EC20 | B-score at 10 µM | 0.45% of 310,000 active | AID 463165;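 active means B-score, a plate-corrected calcium signal, over three deviations above library mean, with baseline fluorescence within five deviations of library mean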;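 further: RGS4 expression induced by doxycycline in cells with stable M3 receptor; B-score is computed from the integrated fluorescence ratio over baseline after carbachol; higher B-score means a larger calcium signal and so more RGS4 inhibition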
Target sequence (P49798 whole entry, looked up): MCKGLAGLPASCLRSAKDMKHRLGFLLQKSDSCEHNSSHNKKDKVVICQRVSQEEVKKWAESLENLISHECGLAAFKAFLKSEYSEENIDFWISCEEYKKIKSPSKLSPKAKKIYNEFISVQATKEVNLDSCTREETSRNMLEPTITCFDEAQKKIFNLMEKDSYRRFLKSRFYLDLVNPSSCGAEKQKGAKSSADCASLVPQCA
MrgX1 allo act = allosterically activates human MrgX1 receptor signaling; B-score at 10 µM; Q96LB2; 0.63% of 310,000 active; MrgX1-HEK293, Fluo-4 calcium flux, FDSS; stronger effect = higher value;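 active means plate-corrected calcium response at least 3 library SD above typical, normal starting fluorescence, not activating the receptor alone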;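 further: compound read alongside a low EC10 to EC30 dose of BAM8-22 agonist; peak minus trough fluorescence over baseline measured at the second addition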
RGS4 act = potentiators or activators of RGS4. 0.92% of 310,000 active. AID 463111. B-score at 10 µM. HEK293 M3R/inducible RGS4, carbachol calcium flux Fluo4; stronger effect = lower value;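 active means B-score of the integrated calcium signal more than 4 SD below the library mean, with starting fluorescence not abnormally high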;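 further: negative B-score means reduced calcium response which marks RGS4 activation or potentiation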
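Assay system: Inducible-RGS4 HEK293 cells carrying M3 receptor | Schedule: Compound preincubation 20 min at room temperature before agonist | Signal: Kinetic calcium fluorescence imaging with Fluo4-AM dye, 2 µM | Read-out basis: B score from integrated fluorescence ratio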
An asterisk follows results filed as active.

What do the screens show for `O=c1c2c(nc3n1CCCCC3)sc1c(O)c(Br)ccc12`?
MrgX1 antag: -5.4*; MrgX1 agonist: inactive; RGS4 block: inactive; MrgX1 allo act: inactive; RGS4 act: inactive

How did COc1ccc(NC(=O)/C=C/c2ccc(Br)o2)cn1 do in these assays?
MrgX1 antag: -7.2*; MrgX1 agonist: inactive; RGS4 block: inactive; MrgX1 allo act: inactive; RGS4 act: inactive

Results for Cc1nn(-c2ccccc2)nc1CNC(=O)c1ncoc1-c1ccccc1 ?
MrgX1 antag: inactive; MrgX1 agonist: inactive; RGS4 block: inactive; MrgX1 allo act: inactive; RGS4 act: -7.4*

Results for COc1cc(/C(C)=C/c2ccccc2)c2c(c1)oc1ccccc12 ?
MrgX1 antag: inactive; MrgX1 agonist: inactive; RGS4 block: inactive; MrgX1 allo act: 9*; RGS4 act: inactive

What do the screens show for `COc1cccc(Nc2c([N+](=O)[O-])cncc2[N+](=O)[O-])c1`?
MrgX1 antag: inactive; MrgX1 agonist: 31*; RGS4 block: inactive; MrgX1 allo act: inactive; RGS4 act: inactive

What do the screens show for `COc1cc(C(=O)NCCCCc2ccccc2)cc(OC)c1OC`?
MrgX1 antag: inactive; MrgX1 agonist: inactive; RGS4 block: inactive; MrgX1 allo act: inactive; RGS4 act: inactive

How did Nc1nnnn1/N=C/C=C/c1ccccc1 do in these assays?
MrgX1 antag: inactive; MrgX1 agonist: inactive; RGS4 block: inactive; MrgX1 allo act: inactive; RGS4 act: inactive

Results for CC1=NN(c2ccc(C)cc2C)C(=O)C1C(c1ccccc1)C1C(=O)N(c2ccc(C)cc2C)N=C1C (configuration not stated) ?
MrgX1 antag: inactive; MrgX1 agonist: inactive; RGS4 block: inactive; MrgX1 allo act: inactive; RGS4 act: inactive

Results for CCc1ccc(OCC(=O)NNC(=O)Cc2c(F)cccc2Cl)cc1 ?
MrgX1 antag: -6.9*; MrgX1 agonist: inactive; RGS4 block: inactive; MrgX1 allo act: inactive; RGS4 act: inactive

Results for Nc1c(C(=O)N2CCOCC2)sc2nc(N3CCOCC3)c3c(c12)CCCC3 ?
MrgX1 antag: inactive; MrgX1 agonist: inactive; RGS4 block: inactive; MrgX1 allo act: inactive; RGS4 act: inactive

How did c1ccc2c(OCCCN3CCCCCC3)cccc2c1 do in these assays?
MrgX1 antag: inactive; MrgX1 agonist: inactive; RGS4 block: inactive; MrgX1 allo act: inactive; RGS4 act: inactive

How did Cc1oc(C)c2c(=O)ccc3c(c12)OC(N)=C(C#N)C3c1ccccc1 (configuration not stated) do in these assays?
MrgX1 antag: inactive; MrgX1 agonist: 49*; RGS4 block: inactive; MrgX1 allo act: inactive; RGS4 act: inactive

How did O=C(CSc1nnc(-c2ccccc2)n1Cc1ccco1)NCc1ccc2c(c1)OCO2 do in these assays?
MrgX1 antag: inactive; MrgX1 agonist: inactive; RGS4 block: inactive; MrgX1 allo act: inactive; RGS4 act: inactive

Results for O=C(N/N=C/C1C(c2ccccc2)C1(Cl)Cl)c1cccc(Br)c1 (configuration not stated) ?
MrgX1 antag: inactive; MrgX1 agonist: inactive; RGS4 block: inactive; MrgX1 allo act: inactive; RGS4 act: inactive

How did COc1cccc(/C=N/Nc2nc(Nc3ccc([N+](=O)[O-])cc3)nc(N3CCCC3)n2)c1O do in these assays?
MrgX1 antag: inactive; MrgX1 agonist: inactive; RGS4 block: inactive; MrgX1 allo act: inactive; RGS4 act: -9.2*

How did Cc1c(CCOC(=O)CC23CC4CC(CC(C)(C4)C2)C3)sc[n+]1CC(=O)c1ccccc1 do in these assays?
MrgX1 antag: inactive; MrgX1 agonist: inactive; RGS4 block: inactive; MrgX1 allo act: inactive; RGS4 act: inactive

How did N=c1oc2c3c4c(cc2cc1C(=O)Nc1ccccc1)CCCN4CCC3 do in these assays?
MrgX1 antag: inactive; MrgX1 agonist: inactive; RGS4 block: inactive; MrgX1 allo act: inactive; RGS4 act: -9.3*

How did N/C(=N\OC(=O)COc1ccc([N+](=O)[O-])cc1)c1ccncc1 do in these assays?
MrgX1 antag: inactive; MrgX1 agonist: inactive; RGS4 block: inactive; MrgX1 allo act: inactive; RGS4 act: inactive

Screens: PubChem BioAssay, Johns Hopkins Ion Channel Center
